Activity calls are given as the source filed them. No cut-off for these calls is given here.
What was measured:
[1] = tested on: A549; experiment: Growth inhibition of human A549 cells after 48 hrs by sulforhodamine B assay; format: functional; details: A549, 48 h
[2] = (§1) Inhibition of TNF-alpha-induced NFkappaB nuclear translocation in human A549 cells preincubated for 30 mins before TNFalpha challenge and measured 30 post TNFalpha challenge by fluorescence method; format: cell-based
[3] = tested on: NCI-H157; experiment: Growth inhibition of human NCI-H157 cells after 72 hrs by alamar blue method; format: functional; details: NCI-H157, 72 h
In short: (§2)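 Cells kept in RPMI with 10% FBS and penicillin/streptomycin at 37°C, 5% CO2. Plated in 384-well format, dosed the next day, then incubated 72 hr before Alamar Blue read-out. GI50 is the concentration lowering viability by 50% versus solvent-vehicle control cells at the end of incubation.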

[4] = tested on: A549; experiment: Growth inhibition of human A549 cells after 72 hrs by alamar blue method; format: functional; details: A549, 72 h; in short: as §2
[5] = molecular target: T1, Inhibitor of nuclear factor kappa-B kinase subunit beta (Homo sapiens) (UniProt O14920); experiment: Inhibition of recombinant IKK-beta assessed as inhibition of incorporation of [gamma32P] to GST-IkappaBalpha after 30 mins by scintillation counting
T1 sequence (whole entry): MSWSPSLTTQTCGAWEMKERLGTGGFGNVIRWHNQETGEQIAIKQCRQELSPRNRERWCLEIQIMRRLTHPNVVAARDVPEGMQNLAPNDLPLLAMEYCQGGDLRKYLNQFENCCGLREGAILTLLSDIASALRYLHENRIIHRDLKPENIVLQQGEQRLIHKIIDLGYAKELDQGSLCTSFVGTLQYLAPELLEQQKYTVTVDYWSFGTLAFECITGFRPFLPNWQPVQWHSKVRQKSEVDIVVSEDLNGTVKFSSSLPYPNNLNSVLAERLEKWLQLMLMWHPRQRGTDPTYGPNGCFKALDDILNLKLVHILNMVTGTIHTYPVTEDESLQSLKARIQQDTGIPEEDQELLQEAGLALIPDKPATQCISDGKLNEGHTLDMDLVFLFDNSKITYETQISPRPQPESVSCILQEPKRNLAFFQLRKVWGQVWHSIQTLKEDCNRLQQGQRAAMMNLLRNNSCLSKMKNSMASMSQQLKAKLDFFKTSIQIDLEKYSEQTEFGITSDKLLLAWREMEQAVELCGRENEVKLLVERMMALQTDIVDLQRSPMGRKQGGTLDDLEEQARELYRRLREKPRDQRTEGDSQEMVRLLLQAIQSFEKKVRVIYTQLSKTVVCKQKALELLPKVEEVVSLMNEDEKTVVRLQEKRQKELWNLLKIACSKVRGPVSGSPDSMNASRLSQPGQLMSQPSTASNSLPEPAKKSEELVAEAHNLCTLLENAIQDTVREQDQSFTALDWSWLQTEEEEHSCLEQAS
In short: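 Activated recombinant IKKβ (40 ng) preincubated with compounds 30 min at room temperature in MOPS buffer pH 7.0. Reaction started with Mg-ATP mix (100 μM ATP, 15 mM MgCl2), 5 μg GST-IκBα and 0.5 μCi [γ-32P]ATP in 25 μl, run 30 min at 30°C. Stopped by boiling in SDS buffer, resolved by 12.5% SDS-PAGE, autoradiographed. Excised bands quantified by scintillation counting.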

[6] = molecular target: T2, Inhibitor of NF-kappa-B kinase (IKK) (Homo sapiens, UniProt O14920+O15111+Q9Y6K9); experiment: Inhibition of IKK in human A549 cells assessed as inhibition of TNF-alpha-induced IkappaB degradation at 0.5 to 25 uM preincubated for 4 hrs before TNFalpha challenge measured after 20 mins by Western blot analysis; format: cell-based
T2 sequence (O15111 whole entry, one chain of several): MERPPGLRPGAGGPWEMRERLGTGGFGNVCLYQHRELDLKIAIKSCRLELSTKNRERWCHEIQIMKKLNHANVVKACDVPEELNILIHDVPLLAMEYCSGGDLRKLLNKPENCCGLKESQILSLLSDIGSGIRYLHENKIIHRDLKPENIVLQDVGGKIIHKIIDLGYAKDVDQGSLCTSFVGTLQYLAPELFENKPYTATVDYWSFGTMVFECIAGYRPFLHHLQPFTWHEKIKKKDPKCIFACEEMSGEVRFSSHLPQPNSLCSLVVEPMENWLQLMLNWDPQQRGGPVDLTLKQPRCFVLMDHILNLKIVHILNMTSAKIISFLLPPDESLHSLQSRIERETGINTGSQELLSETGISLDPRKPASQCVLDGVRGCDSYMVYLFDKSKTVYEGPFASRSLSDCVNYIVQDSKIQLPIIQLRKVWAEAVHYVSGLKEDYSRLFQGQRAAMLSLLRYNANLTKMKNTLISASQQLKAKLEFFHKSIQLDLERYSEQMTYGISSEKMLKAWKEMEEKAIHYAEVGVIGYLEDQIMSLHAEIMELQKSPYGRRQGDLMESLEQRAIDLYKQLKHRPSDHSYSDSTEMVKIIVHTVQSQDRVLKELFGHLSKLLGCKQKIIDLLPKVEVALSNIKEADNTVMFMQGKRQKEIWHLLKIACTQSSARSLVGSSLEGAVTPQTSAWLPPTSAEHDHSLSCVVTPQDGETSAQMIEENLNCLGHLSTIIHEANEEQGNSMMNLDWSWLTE
T2 sequence (Q9Y6K9 whole entry, one chain of several): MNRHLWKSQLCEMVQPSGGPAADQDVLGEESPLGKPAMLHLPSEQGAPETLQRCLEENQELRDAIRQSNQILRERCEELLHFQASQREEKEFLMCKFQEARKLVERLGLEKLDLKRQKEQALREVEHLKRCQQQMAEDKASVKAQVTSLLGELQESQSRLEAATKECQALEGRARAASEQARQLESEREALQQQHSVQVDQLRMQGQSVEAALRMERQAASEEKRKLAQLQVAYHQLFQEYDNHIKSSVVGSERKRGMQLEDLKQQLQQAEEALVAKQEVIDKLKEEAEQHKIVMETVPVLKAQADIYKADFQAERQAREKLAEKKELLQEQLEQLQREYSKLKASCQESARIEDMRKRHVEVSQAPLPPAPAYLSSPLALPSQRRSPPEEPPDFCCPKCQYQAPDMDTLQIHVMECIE
In short: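 A549 cells pretreated with compounds at indicated doses, then TNFα (10 ng/ml) added for a further 20 min. Cells lysed in NP-40 buffer (1.0% NP-40, 10 mM Hepes pH 7.4, 150 mM NaCl, phosphatase and protease inhibitors). Equal lysate volumes run on 12.5% SDS-PAGE, transferred to nitrocellulose, milk-blocked, and total IκB detected by Western blot.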

[7] = molecular target: T2, Inhibitor of NF-kappa-B kinase (IKK); experiment: Inhibition of IKK in human A549 cells assessed as inhibition of TNF-alpha-induced IkappaB phosphorylation preincubated for 30 mins before TNFalpha challenge; format: cell-based
In short: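 A549 cells pretreated 30 min with compounds before TNFα (10 ng/ml). Whole-cell NP-40 lysates prepared 7 min after TNFα, run on 12.5% SDS-PAGE and Western blotted with anti-pS32 IκB antibody. Membrane then stripped and reprobed for total IκB.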

[8] = Growth inhibition of human NCI-H1944 cells after 72 hrs by alamar blue method; format: functional; details: NCI-H1944, 72 h; in short: as §2
[9] = tested on: NCI-H460; experiment: Growth inhibition of human H460 cells after 72 hrs by alamar blue method; format: functional; details: NCI-H460, 72 h; in short: as §2
[10] = tested on: A549; experiment: Anticlonogenic activity against human A549 cells assessed as inhibition of colony formation of cells treated at 0.2 uM with test compound after cell plating and every 3 days thereafter and measured on day 9 after colonies formed by SRB assay; format: functional
In short: (§3)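 A549 cells plated at 200 cells/well, incubated overnight, then exposed to compound or DMSO vehicle; medium and compound renewed every 3 days. On day 9, colonies fixed with 10% TCA for 30 min at 4°C, water-washed, SRB-stained and rinsed with 1% acetic acid. Plates scanned, colonies counted and normalized to DMSO control.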

[11] = tested on: A549; experiment: Anticlonogenic activity against human A549 cells assessed as inhibition of colony formation of cells treated at 4 uM with test compound after cell plating and every 3 days thereafter and measured on day 9 after colonies formed by SRB assay; format: functional, cell-based; in short: as §3
[12] = tested on: A549; experiment: as §1; format: cell-based
[13] = tested on: A549; experiment: Anticlonogenic activity against human A549 cells assessed as inhibition of colony formation of cells treated at 0.4 uM with test compound after cell plating and every 3 days thereafter and measured on day 9 after colonies formed by SRB assay; format: functional; in short: as §3

SMILES | GI50 [1] | IC50 [2] | other results
COc1cccc(C=C(C(=O)/C=C/c2ccc(O)c(OC)c2)C(=O)/C=C/c2ccc(O)c(OC)c2)c1 | 640 nM | 1300 nM | –
COc1ccc(/C=C/C(=O)/C=C(O)/C=C/c2ccc(OC)cc2)cc1 | > 25000 nM | > 40000 nM | –
COc1ccc(/C=C/C(=O)C(=Cc2cccc(F)c2)C(=O)/C=C/c2ccc(OC)c(OC)c2)cc1OC | 580 nM | 1300 nM | –
COc1ccc(/C=C/C(=O)C(=CO)C(=O)/C=C/c2ccc(OC)c(OC)c2)cc1OC | > 25000 nM | > 40000 nM | –
COc1ccc(/C=C/C(=O)C(=Cc2ccc(N(C)C)cc2)C(=O)/C=C/c2ccc(OC)c(OC)c2)cc1OC | 2620 nM | > 40000 nM | –
COc1ccc(/C=C/C(=O)C(=Cc2ccc(OC)c(OC)c2)C(=O)/C=C/c2ccc(OC)cc2)cc1 | 930 nM | 3300 nM | –
COc1cc(C=C(C(=O)/C=C/c2ccc(O)c(OC)c2)C(=O)/C=C/c2ccc(O)c(OC)c2)ccc1O | 2000 nM | 1000 nM | –
COc1ccc(OC)c(C=C(C(=O)/C=C/c2ccc(O)c(OC)c2)C(=O)/C=C/c2ccc(O)c(OC)c2)c1 | 670 nM | 1400 nM | –
COc1cc(C=C(C(=O)/C=C/c2ccc(OC)c(OC)c2)C(=O)/C=C/c2ccc(OC)c(OC)c2)ccc1O | 530 nM | 1000 nM | GI50 [3]: 160 nM; GI50 [4]: 720 nM; inhibition [5]: Dose-dependent effect; inhibition [6]: Active; IC50 [7]: 2800 nM; GI50 [8]: 70 nM; GI50 [9]: 130 nM; inhibition at 0.2 µM [10]: 50%
COc1cc(/C=C/C(=O)C(=CO)C(=O)/C=C/c2ccc(OC(C)=O)c(OC)c2)ccc1OC(C)=O | > 25000 nM | 39300 nM | –
COc1ccc(C=C(C(=O)/C=C/c2ccc(OC)c(OC)c2)C(=O)/C=C/c2ccc(OC)c(OC)c2)cc1OC | 310 nM | 1500 nM | –
COc1ccc(/C=C/C(=O)C(=Cc2cc(OC)c(OC)c(OC)c2)C(=O)/C=C/c2ccc(OC)c(OC)c2)cc1OC | 230 nM | 1800 nM | –
COc1ccc(/C=C/C(=O)C(=CO)C(=O)/C=C/c2ccc(OC)cc2)cc1 | > 25000 nM | > 40000 nM | –
COc1cc(/C=C/C(=O)/C=C/c2sccc2C)cc(OC)c1OC | 9310 nM | 24300 nM | –
O=C(/C=C(O)/C=C/c1ccco1)/C=C/c1ccco1 | > 25000 nM | > 40000 nM | –
CCc1ccc(C=C(C(=O)/C=C/c2ccc(OC)c(OC)c2)C(=O)/C=C/c2ccc(OC)c(OC)c2)cc1 | 630 nM | 4900 nM | –
COc1ccc(C=C(C(=O)/C=C/c2ccc(OC)c(OC)c2)C(=O)/C=C/c2ccc(OC)c(OC)c2)c(OC)c1 | 650 nM | 1700 nM | –
COc1ccc(/C=C/C(=O)C(=Cc2cccc(OC)c2OC)C(=O)/C=C/c2ccc(OC)c(OC)c2)cc1OC | 670 nM | 1500 nM | –
COc1ccc(/C=C/C(=O)C(=Cc2ccc(C)o2)C(=O)/C=C/c2ccc(OC)c(OC)c2)cc1OC | 1310 nM | 2800 nM | –

SMILES | GI50 [1] | IC50 [2] | other results
COc1cc(/C=C/C(=O)CC(=O)/C=C/c2ccc(O)c(OC)c2)ccc1O [CURCUMIN] | 15200 nM | 9500 nM | GI50 [3]: 19200 nM; GI50 [4]: 9440 nM; GI50 [8]: 16200 nM; GI50 [9]: 12100 nM; Activity [11]: Active
COc1ccc(/C=C/C(=O)C(=Cc2ccc(F)cc2)C(=O)/C=C/c2ccc(OC)c(OC)c2)cc1OC | 550 nM | 1100 nM | inhibition [12]: Dose-dependent effect; GI50 [3]: 280 nM; GI50 [4]: 700 nM; inhibition [5]: Dose-dependent effect; inhibition [6]: Active; IC50 [7]: 2200 nM; GI50 [8]: 280 nM; GI50 [9]: 270 nM; inhibition at 0.2 µM [10]: 50%
COc1ccc(C=C(C(=O)/C=C/c2ccc(O)c(OC)c2)C(=O)/C=C/c2ccc(O)c(OC)c2)c(OC)c1 | 690 nM | 1000 nM | –
COc1ccc(/C=C/C(=O)C(=Cc2ccc(O)cc2)C(=O)/C=C/c2ccc(OC)c(OC)c2)cc1OC | 420 nM | 1400 nM | –
COc1cc(/C=C/C(=O)C(=Cc2cccc(F)c2)C(=O)/C=C/c2ccc(O)c(OC)c2)ccc1O | 360 nM | 1400 nM | –
COc1ccc(C=C(C(=O)/C=C/c2cc(OC)c(OC)c(OC)c2)C(=O)/C=C/c2cc(OC)c(OC)c(OC)c2)cc1OC | 370 nM | 1000 nM | –
COc1ccc(/C=C/C(=O)/C=C(O)/C=C/c2ccc(OC)c(OC)c2)cc1OC [DIMETHYLCURCUMIN] | 5800 nM | > 40000 nM | –
COc1ccc(/C=C/C(=O)C(=Cc2cc(OC)c(OC)c(OC)c2)C(=O)/C=C/c2ccc(OC)cc2)cc1 | 1120 nM | 3800 nM | –
COc1cc(/C=C/C(=O)C(=Cc2ccc(OC)c(OC)c2)C(=O)/C=C/c2ccc(O)c(OC)c2)ccc1O | 430 nM | > 40000 nM | –
COc1cc(/C=C/C(=O)/C=C/c2cc(OC)c(OC)c(OC)c2)cc(OC)c1OC | 550 nM | 7900 nM | –
COc1cc(/C=C/C(=O)/C(=C/c2cc(OC)c(OC)c(OC)c2)C(C)=O)cc(OC)c1OC | 530 nM | 4800 nM | –
COc1cc(/C=C/C(=O)C(=Cc2ccc(F)cc2)C(=O)/C=C/c2ccc(O)c(OC)c2)ccc1O | 780 nM | 2700 nM | –
COc1cc(/C=C/C(=O)C(=Cc2cccc(OC)c2OC)C(=O)/C=C/c2ccc(O)c(OC)c2)ccc1O | 420 nM | 1700 nM | GI50 [3]: 530 nM; GI50 [4]: 930 nM; inhibition [5]: Dose-dependent effect; inhibition at 0.4 µM [13]: 50%; inhibition [6]: Active; IC50 [7]: 5000 nM; GI50 [8]: 330 nM; GI50 [9]: 300 nM
COc1ccc(OC)c(C=C(C(=O)/C=C/c2ccc(OC)c(OC)c2)C(=O)/C=C/c2ccc(OC)c(OC)c2)c1 | 530 nM | 1500 nM | –
CCc1ccc(C=C(C(=O)/C=C/c2ccc(O)c(OC)c2)C(=O)/C=C/c2ccc(O)c(OC)c2)cc1 | 550 nM | 1800 nM | –
COc1ccc(/C=C/C(=O)/C=C/c2cc(OC)c(OC)c(OC)c2)cc1OC | 1210 nM | 9000 nM | –
COc1ccc(/C=C/C(=O)C(=Cc2ccc(O)c(OC)c2)C(=O)/C=C/c2ccc(OC)cc2)cc1 | 1640 nM | 3000 nM | –
Cc1ccc(/C=C/C(=O)/C=C(O)/C=C/c2ccc(C)o2)o1 | > 25000 nM | 8500 nM | –
